According to ChEMBL document CHEMBL4602675, “The Marine Natural Product Manzamine A Inhibits Cervical Cancer by Targeting the SIX1 Protein” (J Nat Prod, 2020):
Calls of active or inactive are those of the source. The calls are words filed in the database; no cut-off is given here.

How the values were obtained:
C-33-A = assay: Antiproliferative activity against human C33A cells assessed as reduction in cell viability at 2 to 4 uM incubated up to 72 hrs by CellTiter-Glo assay; format: functional, cell-based
HeLa = assay: Antiproliferative activity against human HeLa cells assessed as reduction in cell viability at 2 to 4 uM incubated up to 72 hrs by CellTiter-Glo assay; format: functional, cell-based
SiHa = assay: Antiproliferative activity against human SiHa cells assessed as reduction in cell viability at 2 to 4 uM incubated up to 72 hrs by CellTiter-Glo assay; format: functional, cell-based
Ca-Ski = assay: Antiproliferative activity against human CaSki cells assessed as reduction in cell viability at 2 to 4 uM incubated up to 72 hrs by CellTiter-Glo assay; format: functional, cell-based
Keratinocyte = assay: Cytotoxicity against human Keratinocytes assessed as reduction in cell viability at 4 uM incubated up to 72 hrs by trypan blue staining based cell counting assay
[1] = molecular target: T1, Homeobox protein SIX1 (Homo sapiens) (UniProt Q15475); assay: Inhibition of SIX1 in human C33A cells at 40 uM after 48 hrs by Western blot analysis; format: cell-based; conditions: C-33-A
T1 sequence (whole entry): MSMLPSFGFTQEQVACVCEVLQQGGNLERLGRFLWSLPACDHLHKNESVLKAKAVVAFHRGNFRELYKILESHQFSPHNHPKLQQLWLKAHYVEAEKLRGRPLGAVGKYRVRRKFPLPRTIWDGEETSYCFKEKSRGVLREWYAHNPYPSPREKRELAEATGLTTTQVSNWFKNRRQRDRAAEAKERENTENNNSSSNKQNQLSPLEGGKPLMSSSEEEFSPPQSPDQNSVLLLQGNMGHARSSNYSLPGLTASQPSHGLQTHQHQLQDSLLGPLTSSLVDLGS
Outline: (§1)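 Cells seeded at 1 × 10^6 per 100 mm dish and treated next day at 10, 20 or 40 μM for 48 h. Harvested by trypsinization, PBS-washed, and lysed in RIPA buffer with protease inhibitors. Equal protein by colorimetric assay went to SDS-PAGE and PVDF. Primary antibody 1:500, blocked and diluted in 5% nonfat milk/TBST (SIX1) or 3% BSA (CK2α). HRP secondary 1:2000; chemiluminescent detection.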

[2] = molecular target: T1, Homeobox protein SIX1 (Homo sapiens); assay: Inhibition of SIX1 in human SiHa cells at 40 uM after 48 hrs by Western blot analysis; format: cell-based; outline: as §1
[3] = molecular target: T1, Homeobox protein SIX1 (Homo sapiens); assay: Inhibition of SIX1 in human HeLa cells at 40 uM after 48 hrs by Western blot analysis; format: cell-based; outline: as §1
[4] = molecular target: T1, Homeobox protein SIX1 (Homo sapiens); assay: Inhibition of SIX1 in human CaSki cells at 40 uM after 48 hrs by Western blot analysis; format: cell-based; conditions: Ca-Ski; outline: as §1
[5] = molecular target: Casein kinase II subunit alpha (Homo sapiens) (UniProt P68400); conditions: C-33-A, 40 uM
Sequence of Casein kinase II subunit alpha (Homo sapiens) (P68400 whole entry, looked up): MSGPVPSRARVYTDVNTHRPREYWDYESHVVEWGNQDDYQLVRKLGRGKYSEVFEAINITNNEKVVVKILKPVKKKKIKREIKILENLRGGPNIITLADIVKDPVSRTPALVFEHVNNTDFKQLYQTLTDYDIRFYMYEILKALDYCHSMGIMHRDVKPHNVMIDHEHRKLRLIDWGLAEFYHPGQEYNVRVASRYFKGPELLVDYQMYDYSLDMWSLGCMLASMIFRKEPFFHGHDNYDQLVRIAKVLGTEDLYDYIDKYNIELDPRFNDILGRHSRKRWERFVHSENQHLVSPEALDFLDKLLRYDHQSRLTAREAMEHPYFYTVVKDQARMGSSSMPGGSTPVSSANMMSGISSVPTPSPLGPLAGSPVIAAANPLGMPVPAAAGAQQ

[6] = molecular target: Casein kinase II subunit alpha (Homo sapiens) (UniProt P68400); conditions: HeLa, 40 uM
[7] = molecular target: Casein kinase II subunit alpha (Homo sapiens) (UniProt P68400); conditions: SiHa, 40 uM
[8] = molecular target: Casein kinase II subunit alpha (Homo sapiens) (UniProt P68400); conditions: Ca-Ski, 40 uM
[9] = Toxicity in po dosed mouse; format: organism-based; conditions: in vivo

| Structure (SMILES) | Activity (C-33-A) | Activity (HeLa) | Activity (SiHa) | Activity (Ca-Ski) | other results |
| --- | --- | --- | --- | --- | --- |
| Oc1cccc2c1[nH]c1c(C3=C[C@@]4(O)CC/C=C\CCCCN5CC[C@@H]3[C@]3(C[C@@H]6/C=C\CCCCN6[C@H]34)C5)nccc12 | Active | Active | Active | Active | Activity (Keratinocyte): Toxic |
| O=C1CCCN2[C@@H](CC1)C[C@]13CN4CCCC/C=C\CC[C@](O)(C=C(c5nccc6c5[nH]c5c(O)cccc56)[C@@H]1CC4)[C@H]23 | inactive | inactive | inactive | inactive |  |
| O=CC1=C[C@@]2(O)CC/C=C\CCCCN3CC[C@@H]1[C@]1(C[C@@H]4/C=C\CCCCN4[C@H]12)C3 | inactive | inactive | inactive | inactive |  |
| O=c1cc(-c2ccc(O)cc2)oc2cc(O)cc(O)c12 |  |  |  |  | inhibition [1]: Active; inhibition [2]: Active; inhibition [3]: Active; inhibition [4]: Active; inhibition [5]: Active; inhibition [6]: Active; inhibition [7]: Active; inhibition [8]: Active |
| O[C@]12C=C([C@H]3NCCc4c3[nH]c3ccccc43)[C@@H]3CCN(CCCC/C=C\CC1)C[C@@]31C[C@@H]3/C=C\CCCCN3[C@H]12 | inactive | inactive | inactive | inactive |  |
| CC(=O)Nc1ccc(O)cc1 [ACETAMINOPHEN] |  |  |  |  | LD50 [9]: 338 mg/kg |
